Compounds with a hit are over-represented: about 4.5% of the library has one in this group of screens.
PHOSPHO1 inh: inhibitors of human PHOSPHO1 phosphatase; recombinant PHOSPHO1, absorbance phosphatase assay; inhibition, % at 13.3 µM; 290,000 compounds, 1.1% hits; in the data active = inhibition above about 60%
RGS4 inh: inhibitors of human RGS4; B-score at 10 µM; AID 463165; 310,000 compounds, 0.45% hits; HEK293 M3R/RGS4 inducible, Fluo-4 calcium flux; hits give high values; triggered by carbachol at its EC20;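 active = B-score, a plate-corrected calcium signal, over three deviations above library mean, with baseline fluorescence within five deviations of library mean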;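 note: RGS4 expression induced by doxycycline in cells with stable M3 receptor; B-score is computed from the integrated fluorescence ratio over baseline after carbachol; higher B-score means a larger calcium signal and so more RGS4 inhibition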
Target sequence (P49798 whole entry, looked up): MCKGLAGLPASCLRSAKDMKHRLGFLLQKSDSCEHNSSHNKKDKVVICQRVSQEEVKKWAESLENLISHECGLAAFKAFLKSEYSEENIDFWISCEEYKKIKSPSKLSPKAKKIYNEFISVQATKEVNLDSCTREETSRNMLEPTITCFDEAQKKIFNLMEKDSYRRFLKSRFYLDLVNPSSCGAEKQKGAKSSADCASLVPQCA
RGS4 act: potentiators or activators of RGS4; HEK293 M3R/inducible RGS4, carbachol calcium flux Fluo4; hits give low values; B-score at 10 µM; 310,000 compounds, 0.92% hits;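 active = B-score of the integrated calcium signal more than 4 SD below the library mean, with starting fluorescence not abnormally high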;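 note: negative B-score means reduced calcium response which marks RGS4 activation or potentiation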
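Test system: HEK293 cells with stable M3R and inducible RGS4; also added: carbachol at ECmax as muscarinic agonist stimulus; schedule: dye loading 30 min 37 °C, buffer rest 30 min RT; technique: kinetic calcium fluorescence imaging with Fluo4-AM dye, 2 µM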
MrgX1 antag: human MrgX1 receptor antagonism, primary screen; Q96LB2; MRGX1-HEK293 calcium flux, Fluo-4, BAM8-22 antagonism; hits give low values; B-score at 10 µM; 310,000 compounds, 1.3% hits; AID 588676;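 active = calcium-response B-score plate-corrected more than 3 library SD below zero, starting fluorescence within 5 deviations, no agonist response on first addition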;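 note: peak minus trough fluorescence over baseline after final BAM8-22 challenge near maximal dose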
Target sequence (Q96LB2 whole entry, looked up): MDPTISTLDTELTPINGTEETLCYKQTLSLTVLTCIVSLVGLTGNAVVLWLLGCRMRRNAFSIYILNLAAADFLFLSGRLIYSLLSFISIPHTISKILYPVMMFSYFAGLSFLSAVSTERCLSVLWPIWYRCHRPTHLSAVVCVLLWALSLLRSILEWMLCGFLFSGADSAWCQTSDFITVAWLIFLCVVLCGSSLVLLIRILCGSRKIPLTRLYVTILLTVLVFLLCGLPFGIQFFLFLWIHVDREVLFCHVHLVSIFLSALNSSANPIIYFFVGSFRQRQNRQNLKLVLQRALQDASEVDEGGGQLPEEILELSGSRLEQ
MrgX1 PAM: allosterically activates human MrgX1 receptor signaling | Q96LB2 | MrgX1-HEK293, Fluo-4 calcium flux, FDSS; hits give high values | B-score at 10 µM | 310,000 compounds, 0.63% hits | AID 588675;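 active = plate-corrected calcium response at least 3 library SD above typical, normal starting fluorescence, not activating the receptor alone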;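 note: compound read alongside a low EC10 to EC30 dose of BAM8-22 agonist; peak minus trough fluorescence over baseline measured at the second addition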
MrgX1 agonist: human MrgX1 receptor agonism, primary screen. B-score at 10 µM. 310,000 compounds, 0.44% hits. MrgX1-HEK293 cells, Fluo-4 calcium fluorescence, agonist mode; hits give high values. AID 588627;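 active = calcium response B-score plate-corrected fluorescence ratio at least 3 library SD, with starting fluorescence B-score inside 5 SD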
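System – MrgX1-expressing HEK293 cells · Incubation – cells plated overnight, dye loaded 0.5 h 37 °C, 0.5 h room temperature · Technique – kinetic Fluo-4 NW fluorescence of intracellular calcium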
Numbers without * were called inactive; i = inactive; nt = not tested or not shown.

SMILES | PHOSPHO1 inh | RGS4 inh | RGS4 act | MrgX1 antag | MrgX1 PAM | MrgX1 agonist
CC(C)(C)c1ccc(-n2ncc3c2CCCC3NC(=O)c2ccncc2)cc1 (stereo not drawn) | 15 | i | -8.9* | i | i | i
Cc1ccc(OCC(=O)Nc2ccc(N(C)C)cc2)cc1 | 81* | i | i | i | i | i
CC(=O)Nc1sc(/C(C#N)=C/c2ccc(Cl)c(Cl)c2)nc1-c1ccc(C)cc1 | 12 | i | -8.9* | nt | nt | nt
CCc1cc(=O)n2c([nH]c3ccccc32)c1C#N | -1 | i | i | i | i | i
COc1ccc(C(=O)c2sc3nc(C)cc(-c4cccs4)c3c2N)cc1 | 11 | i | i | nt | nt | nt
CCCCC1(C)OC(=O)C(=Cc2ccc(N(C)C)cc2)C(=O)O1 (stereo not drawn) | 52 | i | i | i | i | 29*
CCOc1cc(NC(=S)NCc2ccccc2)c(OCC)cc1NC(=O)C(C)C | -24 | i | i | i | i | i
C[C@@H](NC(=O)/C(C#N)=C/c1ccc(O)c(O)c1)c1ccccc1 | nt | nt | nt | i | i | i
CCOc1cc(/C=C2/C(=O)ON=C2C)cc(Br)c1O | 20 | i | i | i | i | 58*
CC(Oc1ccc(Cl)cc1Cl)C(=O)Nc1ccc(OCC(=O)O)cc1 (stereo not drawn) | 41 | i | i | i | i | i
NC(=O)C1CCN(C(=O)CCC(=O)N2CCOc3ccc(Cl)cc32)CC1 | 28 | i | i | i | i | i
O=C1N/C(=C/c2ccc(N3CCCC3)cc2)C(=O)N1c1ccccc1 | 5 | i | i | i | i | i
O=C(O)c1cc([N+](=O)[O-])ccc1N1CCC(Cc2ccccc2)CC1 | -2 | i | i | i | i | 40*
CCOC(=O)CSC1=C(C#N)C(=O)NC(c2ccc(OC)cc2)S1 (stereo not drawn) | 87* | i | i | i | i | i
COCCN=c1scc(-c2cccs2)n1/N=C/c1ccc(O)c(O)c1O | -2 | i | i | i | 16* | i
Cc1sc(-n2c(C)cc(/C=N/n3cnnc3)c2C)c(C#N)c1C | 84* | i | i | i | i | i
O=C(NC1CCCCC1)C(c1ccc(F)cc1)N(CCc1ccccc1)C(=O)CN1C(=O)c2ccccc2S1(=O)=O (stereo not drawn) | -21 | i | i | -8.9* | i | i
O=C(Nc1ncc(Cl)cc1Cl)c1c(F)cccc1Cl | 8 | i | i | i | i | i
Cc1nc2ccc(Nc3nc4cc(S(=O)(=O)N5CCOCC5)ccc4o3)cc2s1 | 92* | i | i | i | i | i
CCN(CC)CCCNC(=O)c1cc(Nc2ccc(OC)cc2)nc2ccccc12 | 11 | i | i | i | i | i
O=C(O)CSC1CC(=O)N(c2ccc(Br)cc2)C1=O (stereo not drawn) | 44 | i | i | i | i | i
O=C(NCc1ccccc1)c1cc(=O)[nH]c2ccccc12 | 13 | i | i | i | i | i
Cc1cc(C(F)(F)F)nc(SCC(=O)Nc2c(C)n(C)n(-c3ccccc3)c2=O)n1 | 16 | i | i | i | i | i
CCOC(=O)C1=C(C)Nc2nc(SCC)nn2C1c1ccc(OC)cc1 (stereo not drawn) | -16 | i | i | i | i | i
COc1ccc(S(=O)(=O)C(C#N)c2nc3ccccc3nc2N2CCC(C)CC2)cc1 (stereo not drawn) | 100* | i | i | i | i | i
SMILES | PHOSPHO1 inh | RGS4 inh | RGS4 act | MrgX1 antag | MrgX1 PAM | MrgX1 agonist
CCOc1ccc(NC(=O)Nc2cc(C(=O)O)ccc2N2CC3CC(C2)c2cccc(=O)n2C3)cc1 (stereo not drawn) | -10 | i | i | i | i | i
COC(=O)c1ccc(-c2noc(CN(Cc3nccn3C)C(C)C)n2)cc1 | -12 | i | -7.5* | i | i | i
COc1ccc(N/C=C2\C(=O)CCc3c2oc2cc(Cl)c(O)c(Cl)c32)cc1 | 21 | i | i | -5* | i | i
Cc1ccc(SCCN2CCN(C)CC2)cc1 | 35 | i | i | i | i | i
CC(C)[N+](C)(C)CC(O)CN(c1ccccc1)c1ccccc1 (stereo not drawn) | 85* | i | i | i | i | i
CCc1cc(-c2n[nH]c(=S)n2-c2cccc(C)c2)cs1 | 92* | i | i | i | i | i
O=C(NCc1nnc(SCC(=O)N2CCCC2)o1)c1c(F)cccc1F | 43 | i | i | i | i | i
Cc1cc2nc(CCN(Cc3cccnc3)C(=S)Nc3ccccc3)[nH]c2cc1C | 92* | i | i | i | i | i
CC[N+](CC)(CC)C/C(N)=N/O | -1 | i | i | -6.1* | i | i
CCCc1cc(=O)oc2cc(C)cc(OCC(=O)Nc3cccnc3)c12 | 62* | i | i | i | i | i
CCOc1cc(/C=N/NC(=O)c2cccnc2)ccc1OCC(=O)N1CCOCC1 | -4 | i | i | i | i | i
COc1ccccc1CNN | 8 | i | i | i | 8* | i
CCN(CC)CCNC(=O)c1ccc(NC(=O)c2cn(-c3ccc(F)cc3)nc2-c2cccc(OC)c2)cc1 | 10 | i | -11* | i | i | i
O=C(Nc1ccc(C(=O)O)cc1)/C(=C\C=C\c1ccccc1)NC(=O)c1ccccc1Br | 13 | i | -7.7* | i | i | i
Oc1cccc(Nc2c3ccccc3nc3ccccc23)c1 | 61* | i | i | i | i | i
Cc1ccc(NC(=O)CSc2nnc(C)n2CC2CCCO2)cc1 (stereo not drawn) | 36 | i | i | i | i | i
O=C(CN1CCCCCC1)Nc1ccccc1Oc1ccccc1 | -17 | i | -7.2* | i | i | i
O=C(NCc1ccon1)C1CCC(=O)N(CCc2ccc(Cl)cc2)C1 (stereo not drawn) | 28 | i | i | i | i | i
CCn1ccnc1CN(C)C(=O)c1cc(COc2ccccc2SC)on1 | 46 | i | -7.6* | i | i | i
O=C(NNC(=O)C1CC(c2cccnc2)=NO1)Nc1ccccc1F (stereo not drawn) | 65* | i | i | i | i | i
O=C(O)CSCC(=O)Nc1ccc(-c2nc3ccccc3s2)cc1 | 42 | i | i | i | i | i
